Assay results as given in ChEMBL document CHEMBL4138161, “Discovery of simplified sampangine derivatives as novel fungal biofilm inhibitors” (Eur J Med Chem, 2018).
Values after ≈ are worked out from the molar mass of the structure shown.

Columns and labels:
Assay type in all cases: functional
Candida albicans = assay: Antifungal activity against Candida albicans SC5314 after 24 hrs by spectrophotometric analysis; settings: SC5314, 24 h
Outline: (§1)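 Broth microdilution in RPMI 1640, inoculum 5×10^3 CFU/mL, compounds from 6.4 mg/mL DMSO stocks, 35 ℃ for 24 h. Growth read as OD600; MIC80 taken as lowest concentration giving 80% growth inhibition. Triplicate.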

Candida parapsilosis = assay: Antifungal activity against Candida parapsilosis 22019 after 24 hrs by spectrophotometric analysis; settings: Lodderomyces parapsilosis, 22019, 24 h; outline: as §1
Nakaseomyces glabratus = assay: Antifungal activity against Candida glabrata 537 after 24 hrs by spectrophotometric analysis; settings: Nakaseomyces glabratus, 537, 24 h; outline: as §1
Cryptococcus neoformans = assay: Antifungal activity against Cryptococcus neoformans 32609 after 24 hrs by spectrophotometric analysis; settings: Cryptococcus neoformans, 32609, 24 h; outline: as §1
Aspergillus fumigatus = assay: Antifungal activity against Aspergillus fumigatus 07544 after 24 hrs by spectrophotometric analysis; settings: Aspergillus fumigatus, 07544, 24 h; outline: as §1
Trichophyton rubrum = assay: Antifungal activity against Trichophyton rubrum Cmccftla after 24 hrs by spectrophotometric analysis; outline: as §1
Nannizzia gypsea = assay: Antifungal activity against Microsporum gypseum Cmccfmza after 24 hrs by spectrophotometric analysis; outline: as §1

Structure (SMILES) | MIC80 (Candida albicans) | MIC80 (Candida parapsilosis) | MIC80 (Nakaseomyces glabratus) | MIC80 (Cryptococcus neoformans) | MIC80 (Aspergillus fumigatus) | MIC80 (Trichophyton rubrum) | MIC80 (Nannizzia gypsea)
CC(C)(C)c1cnc2c(c1)C(=O)c1sc([N+](=O)[O-])cc1C2=O | 2 µg/mL (≈ 6.32 µM) | 4 µg/mL (≈ 12.6 µM) | 4 µg/mL (≈ 12.6 µM) | 1 µg/mL (≈ 3.16 µM) | 4 µg/mL (≈ 12.6 µM) | 1 µg/mL (≈ 3.16 µM) | 1 µg/mL (≈ 3.16 µM)
CC(C)c1cnc2c(c1)C(=O)c1sc([N+](=O)[O-])cc1C2=O | 2 µg/mL (≈ 6.62 µM) | 4 µg/mL (≈ 13.2 µM) | 4 µg/mL (≈ 13.2 µM) | 0.5 µg/mL (≈ 1.65 µM) | 4 µg/mL (≈ 13.2 µM) | 1 µg/mL (≈ 3.31 µM) | 1 µg/mL (≈ 3.31 µM)
Cc1ccnc2c1C(=O)c1sc(N)cc1C2=O | > 64 µg/mL | > 64 µg/mL | > 64 µg/mL | > 64 µg/mL | > 64 µg/mL | 8 µg/mL (≈ 32.7 µM) | > 64 µg/mL
Cc1ccc(C(C)c2ccnc3c2C(=O)c2sc([N+](=O)[O-])cc2C3=O)o1 (stereo not given) | > 64 µg/mL | > 64 µg/mL | > 64 µg/mL | 0.25 µg/mL (≈ 0.679 µM) | 32 µg/mL (≈ 86.9 µM) | 1 µg/mL (≈ 2.71 µM) | 1 µg/mL (≈ 2.71 µM)
CCCCc1cnc2c(c1)C(=O)c1sc([N+](=O)[O-])cc1C2=O | 2 µg/mL (≈ 6.32 µM) | 4 µg/mL (≈ 12.6 µM) | 4 µg/mL (≈ 12.6 µM) | 0.5 µg/mL (≈ 1.58 µM) | 4 µg/mL (≈ 12.6 µM) | 1 µg/mL (≈ 3.16 µM) | 1 µg/mL (≈ 3.16 µM)
Cc1ccnc2c1C(=O)c1ccn(C)c1C2=O | > 64 µg/mL | > 64 µg/mL | > 64 µg/mL | > 64 µg/mL | > 64 µg/mL | > 64 µg/mL | > 64 µg/mL
Cc1ccnc2c1C(=O)C1=C(OC(C)(C)C1)C2=O | > 64 µg/mL | > 64 µg/mL | 16 µg/mL (≈ 65.8 µM) | > 64 µg/mL | 64 µg/mL (≈ 263 µM) | 64 µg/mL (≈ 263 µM) | > 64 µg/mL
CC(C)(C)OC(=O)/C=C\c1ccnc2c1C(=O)c1sc([N+](=O)[O-])cc1C2=O | 32 µg/mL (≈ 82.8 µM) | > 64 µg/mL | > 64 µg/mL | 4 µg/mL (≈ 10.4 µM) | > 64 µg/mL | 4 µg/mL (≈ 10.4 µM) | 4 µg/mL (≈ 10.4 µM)
Cc1cc[n+]([O-])c2c1C(=O)c1sc([N+](=O)[O-])cc1C2=O | 8 µg/mL (≈ 27.6 µM) | 32 µg/mL (≈ 110 µM) | 64 µg/mL (≈ 220 µM) | 4 µg/mL (≈ 13.8 µM) | > 64 µg/mL | 8 µg/mL (≈ 27.6 µM) | 4 µg/mL (≈ 13.8 µM)
O=C1c2cc([N+](=O)[O-])sc2C(=O)c2c(C(Br)Br)ccnc21 | 32 µg/mL (≈ 74.1 µM) | 32 µg/mL (≈ 74.1 µM) | 16 µg/mL (≈ 37 µM) | 32 µg/mL (≈ 74.1 µM) | 64 µg/mL (≈ 148 µM) | 32 µg/mL (≈ 74.1 µM) | 16 µg/mL (≈ 37 µM)
Cc1ccnc2c1[C@H](O)c1sc([N+](=O)[O-])cc1[C@H]2O (relative stereo) | > 64 µg/mL | > 64 µg/mL | > 64 µg/mL | > 64 µg/mL | > 64 µg/mL | > 64 µg/mL | > 64 µg/mL
O=C1c2cc([N+](=O)[O-])sc2C(=O)c2cccnc21 | 0.5 µg/mL (≈ 1.92 µM) | 2 µg/mL (≈ 7.69 µM) | 1 µg/mL (≈ 3.84 µM) | 0.5 µg/mL (≈ 1.92 µM) | 1 µg/mL (≈ 3.84 µM) | 0.5 µg/mL (≈ 1.92 µM) | 0.5 µg/mL (≈ 1.92 µM)
CCCc1cnc2c(c1)C(=O)c1sc([N+](=O)[O-])cc1C2=O | 2 µg/mL (≈ 6.62 µM) | 4 µg/mL (≈ 13.2 µM) | 4 µg/mL (≈ 13.2 µM) | 0.5 µg/mL (≈ 1.65 µM) | 4 µg/mL (≈ 13.2 µM) | 1 µg/mL (≈ 3.31 µM) | 1 µg/mL (≈ 3.31 µM)
O=C1c2cc([N+](=O)[O-])sc2C(=O)c2c(-c3ccccc3[N+](=O)[O-])ccnc21 | 16 µg/mL (≈ 42 µM) | > 64 µg/mL | > 64 µg/mL | 4 µg/mL (≈ 10.5 µM) | 64 µg/mL (≈ 168 µM) | 16 µg/mL (≈ 42 µM) | 8 µg/mL (≈ 21 µM)
O=Cc1ccnc2c1C(=O)c1sc([N+](=O)[O-])cc1C2=O | 4 µg/mL (≈ 13.9 µM) | 8 µg/mL (≈ 27.8 µM) | 0.125 µg/mL (≈ 0.434 µM) | 8 µg/mL (≈ 27.8 µM) | 16 µg/mL (≈ 55.5 µM) | 1 µg/mL (≈ 3.47 µM) | 2 µg/mL (≈ 6.94 µM)
